Reference: ChEMBL document CHEMBL3425429
Active and inactive are the calls of the source. The rule behind the calls is not given here.

Key:
[1] = test system: MDA-MB-231; test: Antitumor activity against human MDA-MB-231 cells xenografted in SCID mouse assessed as tumor growth inhibition at 7.5 to 15 mg/kg/day, po qd administered for 18 days measured every 3 days during compound dosing; assay type: functional, organism-based
Outline: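 SCID mice (5–6 weeks) were injected subcutaneously with 100 μL of exponential-phase MDA-MB-231 cells (5 × 10^7 per mL). They were randomized at 150–200 mm3 tumor volume (6 per group) and dosed orally once daily for 18 days in sterile water with 25% PEG400 plus 5% DMSO, with a vehicle group. Tumor volume (ab2/2) was measured every 3 days.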

[2] = test system: MDA-MB-231; test: Induction of apoptosis in human MDA-MB-231 cells assessed as viable cells at 0.3 uM after 48 hrs by annexin V-FITC/propidium iodide staining-based flow cytometric analysis (reference value: 94.4%); assay type: functional; conditions: MDA-MB-231, 48 h, read-out: Activity
[3] = test system: MDA-MB-453; test: Cytotoxicity against human MDA-MB-453 cells assessed as cell viability after 72 hrs by MTT assay; assay type: functional, cell-based; conditions: MDA-MB-453, 72 h
[4] = test system: Rattus norvegicus; test: AUC (0 to infinity) in Sprague-Dawley rat at 10 mg/kg, po by LC/MS analysis; assay type: ADME, organism-based, Plasma; design: time infinity, dose 10 mg/kg, route oral; conditions: in vivo
Outline: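 Single oral gavage dose in male Sprague-Dawley rats fasted overnight; serial blood drawn via surgically placed jugular vein catheters at set times, plasma separated at once and measured by HPLC-MS/MS; noncompartmental parameters fitted; n=5.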

[5] = test system: MDA-MB-231; test: Induction of apoptosis in human MDA-MB-231 cells assessed as late apoptotic cells at 0.1 uM after 48 hrs by annexin V-FITC/propidium iodide staining-based flow cytometric analysis (reference value: 4.25%); assay type: functional
[6] = test system: MDA-MB-231; test: Induction of apoptosis in human MDA-MB-231 cells assessed as early apoptotic cells at 0.1 uM after 48 hrs by annexin V-FITC/propidium iodide staining-based flow cytometric analysis (reference value: […]); assay type: functional
[7] = target: Mitogen-activated protein kinase 8 (Homo sapiens, UniProt P45983); test: Inhibition of human JNK1alpha1
Outline: (§1)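 Recombinant human protein kinases screened through the Eurofins KinaseProfiler service. IC50 values are means of two independent experiments.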

[8] = test system: MDA-MB-231; test: Induction of apoptosis in human MDA-MB-231 cells assessed as viable cells at 0.1 uM after 24 hrs by annexin V-FITC/propidium iodide staining-based flow cytometric analysis (reference value: 95.5%); assay type: functional; conditions: MDA-MB-231, 24 h, read-out: Activity
[9] = test system: MDA-MB-231; test: Antitumor activity against human MDA-MB-231 cells xenografted in SCID mouse assessed as reduction in number of proliferating cells in tumor at 30 mg/kg/day, po administered for 18 days measured post last dose by Ki67 staining-based assay; assay type: functional, organism-based
Outline: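 SCID mice carrying subcutaneous MDA-MB-231 xenografts received oral dosing once daily for 18 days (vehicle 25% PEG400 plus 5% DMSO in sterile water); at the end, tumors formalin-fixed and paraffin-embedded, 4–8 μm sections immunostained (Ki67, phospho-proteins) or TUNEL/AP-Red labelled, and compared with control.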

[10] = test system: MDA-MB-231; test: Induction of apoptosis in human MDA-MB-231 cells assessed as viable cells at 0.1 uM after 48 hrs by annexin V-FITC/propidium iodide staining-based flow cytometric analysis (reference value: 94.4%); assay type: functional; conditions: MDA-MB-231, 48 h, read-out: Activity
[11] = target: Dual specificity mitogen-activated protein kinase kinase 1 (Homo sapiens, UniProt Q02750); test: Inhibition of human MEK1; outline: as §1
Chain of Dual specificity mitogen-activated protein kinase kinase 1 (Q02750 whole entry): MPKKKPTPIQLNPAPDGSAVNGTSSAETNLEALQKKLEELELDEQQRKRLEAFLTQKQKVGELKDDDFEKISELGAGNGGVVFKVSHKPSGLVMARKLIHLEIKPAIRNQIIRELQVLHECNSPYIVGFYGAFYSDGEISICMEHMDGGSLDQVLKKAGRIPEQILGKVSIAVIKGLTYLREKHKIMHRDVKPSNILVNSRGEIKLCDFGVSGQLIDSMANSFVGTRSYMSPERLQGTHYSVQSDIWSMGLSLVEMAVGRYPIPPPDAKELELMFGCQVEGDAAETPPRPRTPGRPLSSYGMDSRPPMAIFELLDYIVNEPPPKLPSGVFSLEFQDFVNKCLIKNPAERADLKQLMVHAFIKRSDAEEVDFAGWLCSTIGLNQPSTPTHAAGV

Chain of Mitogen-activated protein kinase 8 (P45983 whole entry, looked up): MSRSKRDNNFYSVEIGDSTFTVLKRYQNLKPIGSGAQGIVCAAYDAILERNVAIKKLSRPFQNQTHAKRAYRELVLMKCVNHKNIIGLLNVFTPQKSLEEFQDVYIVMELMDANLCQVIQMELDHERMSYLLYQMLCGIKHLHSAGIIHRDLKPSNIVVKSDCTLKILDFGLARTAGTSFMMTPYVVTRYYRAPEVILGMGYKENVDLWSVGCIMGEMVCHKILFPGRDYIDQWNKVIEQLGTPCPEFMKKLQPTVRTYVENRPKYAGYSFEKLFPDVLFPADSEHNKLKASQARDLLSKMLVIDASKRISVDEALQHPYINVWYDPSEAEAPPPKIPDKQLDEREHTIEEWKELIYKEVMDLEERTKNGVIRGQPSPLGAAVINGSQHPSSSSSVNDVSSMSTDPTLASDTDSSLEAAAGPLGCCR

AUC [4]: 4772.5 µg/L/h
IC50 [7]: > 10 µM
IC50 [11]: > 10 µM
Compound: CCn1nc(C#Cc2cc(C(=O)Nc3ccc(CN4CCN(C)CC4)c(C(F)(F)F)c3)ccc2C)c2c(N)ncnc21
TGI [1]: Active
viability at 0.3 µM [2]: 63.2%
IC50 [3]: 0.325 µM
Activity [5]: 15.9%
Activity [6]: 13.9%
viability at 0.1 µM [8]: 79.1%
Activity [9]: Active
viability at 0.1 µM [10]: 69.2%
